Source: PubChem
GRK2 inh – inhibitors of human GRK2 displacing RNA aptamer; P25098; bead flow cytometry, FAM-aptamer displacement from GRK2; inhibition of aptamer binding, % at 10 µM; 330,000 compounds, 0.59% hits;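 active means inhibition of aptamer binding above 40%, roughly 3 SD of noise, on plates passing a quality check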;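 further: median bead fluorescence of bound FAM aptamer so fluorescent compounds give negative values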
SR-BI HDL uptake – blocks mouse SR-BI lipid uptake from DiI-HDL; Q61009; ldlA[mSR-BI] CHO cells, DiI-HDL uptake fluorescence, 3 h; inhibition, % at 12.5 µM; 320,000 compounds, 0.96% hits; AID 488896;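 active means mean replicate inhibition of at least 70% and a set share of replicates each scoring 70 or more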;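 further: 0% = median of neutral control wells and 100% = median of positive control wells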
Target sequence (Q61009 whole entry, looked up): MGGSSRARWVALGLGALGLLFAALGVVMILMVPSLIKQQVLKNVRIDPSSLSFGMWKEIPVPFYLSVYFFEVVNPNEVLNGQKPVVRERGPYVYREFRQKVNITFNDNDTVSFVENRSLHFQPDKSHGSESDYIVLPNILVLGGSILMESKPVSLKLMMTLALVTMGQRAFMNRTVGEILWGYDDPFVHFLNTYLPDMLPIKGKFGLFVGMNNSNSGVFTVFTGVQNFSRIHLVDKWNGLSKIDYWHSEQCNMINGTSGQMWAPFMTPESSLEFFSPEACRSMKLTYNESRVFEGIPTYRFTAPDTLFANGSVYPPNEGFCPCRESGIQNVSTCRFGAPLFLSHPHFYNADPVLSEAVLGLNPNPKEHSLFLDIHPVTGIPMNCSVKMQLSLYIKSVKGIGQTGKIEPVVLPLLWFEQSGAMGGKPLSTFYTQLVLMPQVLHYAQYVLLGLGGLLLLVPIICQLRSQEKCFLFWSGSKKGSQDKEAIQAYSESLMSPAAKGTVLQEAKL
SR-BI DiI-HDL act – enhances SR-BI lipid uptake from DiI-HDL. CHO ldlA[mSR-BI] cells, DiI-HDL uptake fluorescence, 3 h; 100 = double the neutral-control signal. activation, % at 12.5 µM. 320,000 compounds, 0.096% hits;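 active means mean replicate activation of at least 60% and every replicate at or above 60%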;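 further: 0% = median plate neutral-control signal and 100% = twice that signal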
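Assay system: LDL receptor-deficient CHO ldlA cells overexpressing murine SR-BI / Medium: BSA-supplemented, HEPES-buffered Ham's F12, pH 7.4 / Probe or stimulus: DiI-labelled HDL at 10 µg/mL final / Timing: compound with DiI-HDL co-incubation, 3 h at 37 °C / Technique: bottom-read cell fluorescence after medium removal, ex 550/em 595 nm / Measure: HDL uptake via cellular fluorescence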
Rin1 Abl inh – inhibitors of human Rin1-Abl protein interaction; TR-FRET Rin1/Abl binding, biochemical; inhibition, % at 7.35 µM; AID 588664; P00519+Q13671; 360,000 compounds, 0.4% hits; in the data active means inhibition above about 5%, passing the limit was not always enough
GRK2 CP1 – human GRK2 inhibition confirmation, cherry pick 1. shares compounds with GRK2 inh. bead-bound GRK2, FAM-aptamer displacement, flow cytometry. aptamer displacement, % at 10 µM. 2,000 compounds, 4% hits;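 active means aptamer displacement above 40%, near three times the noise of non-fluorescent compounds, on plates passing quality checks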;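 further: negative values mostly reflect intrinsic compound fluorescence rather than true enhancement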
Aptamer quench – fluorescent aptamer quenching in GRK2 counter-screen dose response; fluorescence change (kMESF span), kMESF (no concentration beside the values); Fluorescent RNA aptamer beads, flow cytometry; hits give high values; 110 tested, under 10 active; shares compounds with GRK2 inh; AID 504521;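 active means compounds whose bead fluorescence drops by more than 37 kMESF across the dose range, marking them as dye quenchers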
FAM quench CP1 – quenches fluorescent RNA aptamer, GRK2 hit artifact. fluorescence response (% of DMSO), % at 10 µM. Carboxyfluorescein RNA aptamer on beads, flow cytometry quenching; hits give low values. 2,000 tested, under 10 active. shares compounds with GRK2 inh;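 active means compounds that quench the bead-bound fluorescent RNA probe, cutting fluorescence to under half of the solvent control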;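 further: counterscreen run without GRK2 so only probe quenching by compound is measured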
GRK2 CP2 – human GRK2 inhibition confirmation, cherry pick 2. shares compounds with GRK2 inh. bead-bound GRK2, FAM-aptamer displacement, flow cytometry. inhibition of aptamer binding, % at 10 µM. 360 tested, under 10 active. AID 504782;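 active means inhibition of aptamer binding above 40%, about triple the noise seen with nonglowing compounds, on plates passing quality control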;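 further: negative values mostly come from compounds that fluoresce themselves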
FAM quench SP – aptamer fluorescence quenching in GRK2 counter-screen. 360 tested, under 10 active. fluorescence response vs DMSO, % at 10 µM. shares compounds with GRK2 inh. carboxyfluorescein RNA aptamer beads, flow cytometry quenching; hits give low values;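 active means response vs DMSO under 50%, meaning signal dropped by over half, treated as fluorescence quencher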;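 further: labelled aptamer on streptavidin beads without GRK2 as a quench counter-screen; 100% = bead fluorescence of DMSO wells and lower means quenching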
Starred values were filed as active, the others as inactive; nt = no result shown. This is a sample that favours compounds with a hit; in the whole collection about 1.9% have one here.

SMILES	GRK2 inh	SR-BI HDL uptake	SR-BI DiI-HDL act	Rin1 Abl inh	GRK2 CP1	FAM quench CP1	others
Cc1nc(-c2nc(CC(=O)NNC(=O)c3ccc(Cl)cc3)cs2)cs1	47*	-12	12	3	1	107
CC1(C)CC(=O)C2=C(C1)N(c1ccc(F)cc1)C(=O)C2(NC(=O)c1ccccc1F)C(F)(F)F (stereo not drawn)	0	-50	50	0	nt	nt
CC(C)[C@H](NC(=O)c1ccccc1)C(=O)OCC(=O)c1ccc2c(c1)NC(=O)CO2	1	10	-10	-1	nt	nt
Cc1cccc(C)c1OCCCCN1CCNCC1	42*	-6	6	1	-5	99
CCC(CC)C(=O)Nc1ccc(C(=O)c2ccccc2)cc1	61*	-7	7	2	nt	nt	GRK2 CP2=3;FAM quench SP=101
COC(=O)Nc1ccc(S(=O)(=O)N2CCN(c3ccc(F)cc3)CC2)cc1	50*	-7	7	-1	0	97
CCn1c(=O)c2cc(C(=O)NC(C)C)sc2c2ccccc21	1	57	-57	1	nt	nt
O=C(NC1CCCCC1)C(c1ccc2ncccc2c1)N(Cc1ccc(F)cc1)C(=O)c1ccc2c(c1)OCCO2 (stereo not drawn)	48*	-7	7	3	2	100
COc1cc(OC)cc(-c2c(-c3cccs3)c3cc(-c4cnc(OC)nc4)ccc3n2C)c1	68*	10	-10	3	-7	105
Cc1sc2ncnc(N3CCC(C(=O)Nc4sc5c(c4C(N)=O)CCC(C)C5)CC3)c2c1C (stereo not drawn)	0	-21	21	4	nt	nt
C[C@@H]1CN([C@@H](C)CO)C(=O)c2cc(NC(=O)CCC(F)(F)F)ccc2O[C@H]1CN(C)S(=O)(=O)c1ccc(Cl)cc1	4	69	-69	3	nt	nt
CCCCN(CCCC)Cc1cc(=O)oc2cc(OC)c(Cl)cc12	nt	nt	nt	0	nt	nt
COc1ccccc1CNC(=O)Nc1nnc([C@H]2C[C@H](O)[C@@H](CO)O2)s1	nt	nt	nt	0	nt	nt
O=C(CCc1n[nH]c(=O)[nH]c1=O)N1CCCCC1	30	-4	4	-3	1	100
O=C(OCC(=O)N1CCNC1=O)c1ccccc1Cl	nt	nt	nt	-3	nt	nt
COc1ccc2c(c1C)CCC(C)(C#N)C2=O (stereo not drawn)	nt	8	-8	4	nt	nt
O=C(C1CCCCCC1)N1CC[C@@H](N2CCC(O)CC2)[C@H](O)C1	31	-16	16	-1	-5	102
Cc1cccc([C@@H]2[C@@H]3C(=O)N(Cc4ccccc4)C(=O)[C@@H]3[C@]3(Cc4ccccc4)C(=O)N(c4ccc(C(F)(F)F)cc4)C(=O)N23)c1	0	-11	11	3	nt	nt
Cc1ccc(N2C(=O)N3[C@H](c4ccc(Br)cc4)[C@@H]4C(=O)N(C(C)(C)C)C(=O)[C@@H]4[C@]3(C)C2=O)cc1	0	-24	24	3	nt	nt
CC1(C)N=C(SCC(=O)Nc2ccc(Cl)cc2)C(c2ccc(Cl)cc2)=N1	33	-17	17	-5	-3	95
CCN(C(=O)CN1CCc2ccccc21)c1c(N)n(Cc2ccccc2)c(=O)[nH]c1=O	0	-28	28	1	-1	99
O=C(CCNC(=O)c1ccc(Cl)cc1)Nc1ncccc1O	77*	-18	18	3	nt	nt	GRK2 CP2=-18;FAM quench SP=99
O=C(CC1SC(N2CCCCC2)=NC1=O)Nc1cccc(C(=O)NCc2ccc(F)cc2)c1 (stereo not drawn)	nt	27	-27	-1	24	99	Aptamer quench=-30
CC(=O)c1ccc(N2CCN(C(=O)CN3C(=O)NC4(CCCCC4)C3=O)CC2)c(F)c1	3	35	-35	-2	nt	nt
Cc1ccccc1C(=O)Nc1ccc(S(=O)(=O)Nc2onc(C)c2C)cc1	2	-17	17	-3	nt	nt
SMILES	GRK2 inh	SR-BI HDL uptake	SR-BI DiI-HDL act	Rin1 Abl inh	GRK2 CP1	FAM quench CP1	others
O=C(N/N=C/c1c(O)ccc2ccccc12)c1cccnc1	0	51	-51	-2	nt	nt
Cc1cc(NS(=O)(=O)c2ccc(NC(=O)c3c(F)c(F)c(F)c(F)c3F)cc2)nc(C)n1	56*	-18	18	-3	nt	nt	GRK2 CP2=10;FAM quench SP=104
O=C(Nc1ccn(CCCNCC2CCCCC2)c(=O)n1)OCc1ccccc1	nt	nt	nt	0	nt	nt
Cc1ccc([N+](=O)[O-])cc1NC(=S)NC(=O)c1cccs1	62*	10	-10	-5	nt	nt	GRK2 CP2=5;FAM quench SP=99
COc1ccc(/C=N/n2cnc3c([nH]c4ccccc43)c2=O)cc1COc1ccccn1	0	nt	nt	nt	nt	nt
O=C(NCc1ccon1)c1ccc(OC2CCN(CCc3ccccc3)CC2)cc1	0	-12	12	4	nt	nt
COc1ccc(C(=O)C2CCCN(Cc3cccn3-c3nccs3)C2)cc1F (stereo not drawn)	0	-11	11	3	nt	nt
O=C(N[C@@H](Cc1ccccc1)C(=O)N1CCN(S(=O)(=O)c2ccc(F)cc2)CC1)c1ccco1	nt	-1	1	0	nt	nt
O=C(COc1ccc(Cl)cc1Cl)Nc1cccc(-c2ccc(N3CCOCC3)nn2)c1	nt	12	-12	2	-2	93
CCOc1ccc(NS(=O)(=O)c2cccs2)cc1S(=O)(=O)N1CCCC1	nt	nt	nt	-1	nt	nt
O=C(O)CCNc1ccc(NCCC(=O)O)c2c1C(=O)c1ccccc1C2=O	42*	-13	13	-7	31	90
CC(C)(C)c1ccc2oc(=O)cc(-c3cccc(-c4ccc(C(F)(F)F)cc4)c3)c2c1	0	-3	3	-1	nt	nt
Cc1cccc(COc2ccccc2C(=O)N(C)CC(=O)Nc2cccc(F)c2)c1	0	37	-37	5	nt	nt
CCN(CC)CCN(CC)Cc1ccccc1Br	99*	6	-6	-3	2	101
CCOC(=O)C1CCN(Cc2cc(=O)oc3c(C)c(C)ccc23)CC1	0	-8	8	2	nt	nt
C=CCc1c(C)nc(-c2ccccc2)nc1Nc1ccc(O)cc1	100*	30	-30	-3	nt	nt	GRK2 CP2=-7;FAM quench SP=100
O=C(Nc1cc(C(=O)N2CCOCC2)cc(C(=O)N2CCOCC2)c1)c1cc(F)c(F)cc1Cl	27	16	-16	-2	-2	103
